# From publication PMC10764271 (Saudi Pharmaceutical Journal : SPJ, 2023)
# Test system: MCF-7
# Assay: MTT cytotoxicity assay, MCF-7
# Assay type: cell-based, human
# Conditions: Homo sapiens, MCF7, 48 h, read-out: IC50 Values MCF-7, MTT, 48 h, ±SD
# Outline: (§1)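 Cells grown in DMEM with 10 % FBS and 1 % antibiotics (100 U/ml penicillin), seeded at 1.0 × 10^4 cells/well and left 24 h at 37 °C, 5 % CO2. Medium replaced; test compound at 5, 10, 25 and 50 μM for 48 h. MTT (5 mg/mL solution) added for 4 h; formazan dissolved in DMSO; A570 read. Triplicates. % viability versus untreated cells; IC50 from dose–response analysis.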
row,SMILES,IC50 [µM]
1,"Oc1ccccc1C=Nc1cccnc1NCc1ccccc1 [H2L^1, 2-((2-(benzylamino)pyridin-3-ylimino)methyl)phenol]",70.9 ± 0.4
2,"Oc1ccc(Br)cc1C=Nc1cccnc1NCc1ccccc1 [H2L^2, 2-((2-(benzylamino)pyridin-3-ylimino)methyl)-4-bromophenol]",81.6 ± 0.6
3,"Oc1ccc2ccccc2c1C=Nc1cccnc1NCc1ccccc1 [H2L^3, 1-((2-(benzylamino)pyridin-3-ylimino)methyl)naphthalen-2-ol]",112.4 ± 0.6
4,"CCN(CC)c1ccc(C=Nc2cccnc2NCc2ccccc2)c(O)c1 [H2L^4, 2-((2-(benzylamino)pyridin-3-ylimino)methyl) −5-(diethylamino)phenol]",104.6 ± 0.2
5,"Oc1ccc(Br)cc1C=Nc1cccnc1NC1CCCCC1 [H2L^5, 4-bromo-2-((2-(cyclohexylamino)pyridin-3-ylimino)methyl)phenol]",88.81 ± 0.81
6,"CCN(CC)c1ccc(C=Nc2cccnc2NC2CCCCC2)c(O)c1 [H2L^6, 2-((2-(cyclohexylamino)pyridin-3-ylimino)methyl)-5-(diethylamino)phenol]",99.6 ± 0.41
7,"Cc1ccccc1Nc1ncccc1N=Cc1cc(Br)ccc1O [H2L^7, 2-((2-(o-toluidino)pyridin-3-ylimino)methyl)-4-bromophenol]",88.3 ± 0.51
8,"CCN(CC)c1ccc(C=Nc2cccnc2Nc2ccccc2C)c(O)c1 [H2L^8, 2-((2-(o-toluidino)pyridin-3-ylimino)methyl)-5-(diethylamino)phenol]",88.3 ± 0.3
9,"O=[N+]([O-])c1cccnc1NCc1ccccc1 [compound 1, N-benzyl-3-nitropyridin-2-amine]",122 ± 0.8
10,"O=[N+]([O-])c1cccnc1NC1CCCCC1 [compound 2, N-cyclohexyl-3-nitropyridin-2-amine]",118 ± 0.3
11,"Cc1ccccc1Nc1ncccc1[N+](=O)[O-] [compound 3, 3-nitro-N-o-tolylpyridin-2-amine]",120 ± 0.3
12,"Nc1cccnc1NCc1ccccc1 [compound 4, N^2-benzylpyridine-2,3-diamine]",109 ± 0.6
13,"Nc1cccnc1NC1CCCCC1 [compound 5, N^2-cyclohexylpyridine-2,3-diamine]",112 ± 0.41
14,"Cc1ccccc1Nc1ncccc1N [compound 6, N^2-o-tolylpyridine-2,3-diamine]",112 ± 0.2

# Same assay, conditions: read-out: IC50 Values MCF-7; MTT, 48 h, ±SD
row,SMILES,IC50 [µM]
1,"N.N.[Cl][Pt][Cl] [Cisplatin, reference compound]",24.1 ± 0.8

# Test system: MCF-10A
# Assay: MTT cytotoxicity assay, normal breast cell line MCF-10A
# Assay type: cell-based, human
# Conditions: Homo sapiens, MCF-10A, 48 h, read-out: IC50 Values MCF-10A
# Outline: as §1
row,SMILES,IC50 [µM]
1,"Oc1ccccc1C=Nc1cccnc1NCc1ccccc1 [H2L^1, 2-((2-(benzylamino)pyridin-3-ylimino)methyl)phenol]",> 100
2,"Oc1ccc(Br)cc1C=Nc1cccnc1NCc1ccccc1 [H2L^2, 2-((2-(benzylamino)pyridin-3-ylimino)methyl)-4-bromophenol]",> 100
3,"Oc1ccc2ccccc2c1C=Nc1cccnc1NCc1ccccc1 [H2L^3, 1-((2-(benzylamino)pyridin-3-ylimino)methyl)naphthalen-2-ol]",> 100
4,"CCN(CC)c1ccc(C=Nc2cccnc2NCc2ccccc2)c(O)c1 [H2L^4, 2-((2-(benzylamino)pyridin-3-ylimino)methyl) −5-(diethylamino)phenol]",> 100
5,"Oc1ccc(Br)cc1C=Nc1cccnc1NC1CCCCC1 [H2L^5, 4-bromo-2-((2-(cyclohexylamino)pyridin-3-ylimino)methyl)phenol]",> 100
6,"CCN(CC)c1ccc(C=Nc2cccnc2NC2CCCCC2)c(O)c1 [H2L^6, 2-((2-(cyclohexylamino)pyridin-3-ylimino)methyl)-5-(diethylamino)phenol]",> 100
7,"Cc1ccccc1Nc1ncccc1N=Cc1cc(Br)ccc1O [H2L^7, 2-((2-(o-toluidino)pyridin-3-ylimino)methyl)-4-bromophenol]",> 100
8,"CCN(CC)c1ccc(C=Nc2cccnc2Nc2ccccc2C)c(O)c1 [H2L^8, 2-((2-(o-toluidino)pyridin-3-ylimino)methyl)-5-(diethylamino)phenol]",> 100
9,"O=[N+]([O-])c1cccnc1NCc1ccccc1 [compound 1, N-benzyl-3-nitropyridin-2-amine]",> 100
10,"O=[N+]([O-])c1cccnc1NC1CCCCC1 [compound 2, N-cyclohexyl-3-nitropyridin-2-amine]",> 100
11,"Cc1ccccc1Nc1ncccc1[N+](=O)[O-] [compound 3, 3-nitro-N-o-tolylpyridin-2-amine]",> 100
12,"Nc1cccnc1NCc1ccccc1 [compound 4, N^2-benzylpyridine-2,3-diamine]",> 100
13,"Nc1cccnc1NC1CCCCC1 [compound 5, N^2-cyclohexylpyridine-2,3-diamine]",> 100
14,"Cc1ccccc1Nc1ncccc1N [compound 6, N^2-o-tolylpyridine-2,3-diamine]",> 100

# Same assay, conditions: read-out: IC50 Values MCF-10A; MTT, 48 h, normal breast cell line, ±SD
row,SMILES,IC50 [µM]
1,"N.N.[Cl][Pt][Cl] [Cisplatin, reference compound]",64.6 ± 0.5

# Test system: MDA-MB-231
# Assay: MTT cytotoxicity assay, MDA-MB-231
# Assay type: cell-based, human
# Conditions: Homo sapiens, MDA-MB-231, 48 h, read-out: IC50 Values MDA-MB-231, MTT, 48 h, ±SD
# Outline: as §1
row,SMILES,IC50 [µM]
1,"Oc1ccccc1C=Nc1cccnc1NCc1ccccc1 [H2L^1, 2-((2-(benzylamino)pyridin-3-ylimino)methyl)phenol]",75 ± 0.2
2,"Oc1ccc(Br)cc1C=Nc1cccnc1NCc1ccccc1 [H2L^2, 2-((2-(benzylamino)pyridin-3-ylimino)methyl)-4-bromophenol]",81.6 ± 0.6
3,"Oc1ccc2ccccc2c1C=Nc1cccnc1NCc1ccccc1 [H2L^3, 1-((2-(benzylamino)pyridin-3-ylimino)methyl)naphthalen-2-ol]",87.01 ± 0.3
4,"CCN(CC)c1ccc(C=Nc2cccnc2NCc2ccccc2)c(O)c1 [H2L^4, 2-((2-(benzylamino)pyridin-3-ylimino)methyl) −5-(diethylamino)phenol]",81.1 ± 0.2
5,"Oc1ccc(Br)cc1C=Nc1cccnc1NC1CCCCC1 [H2L^5, 4-bromo-2-((2-(cyclohexylamino)pyridin-3-ylimino)methyl)phenol]",82.2 ± 0.6
6,"CCN(CC)c1ccc(C=Nc2cccnc2NC2CCCCC2)c(O)c1 [H2L^6, 2-((2-(cyclohexylamino)pyridin-3-ylimino)methyl)-5-(diethylamino)phenol]",96 ± 0.4
7,"Cc1ccccc1Nc1ncccc1N=Cc1cc(Br)ccc1O [H2L^7, 2-((2-(o-toluidino)pyridin-3-ylimino)methyl)-4-bromophenol]",85.1 ± 0.4
8,"CCN(CC)c1ccc(C=Nc2cccnc2Nc2ccccc2C)c(O)c1 [H2L^8, 2-((2-(o-toluidino)pyridin-3-ylimino)methyl)-5-(diethylamino)phenol]",83.6 ± 0.3
9,"O=[N+]([O-])c1cccnc1NCc1ccccc1 [compound 1, N-benzyl-3-nitropyridin-2-amine]",110 ± 0.4
10,"O=[N+]([O-])c1cccnc1NC1CCCCC1 [compound 2, N-cyclohexyl-3-nitropyridin-2-amine]",110.2 ± 0.3
11,"Cc1ccccc1Nc1ncccc1[N+](=O)[O-] [compound 3, 3-nitro-N-o-tolylpyridin-2-amine]",112 ± 0.41
12,"Nc1cccnc1NCc1ccccc1 [compound 4, N^2-benzylpyridine-2,3-diamine]",108 ± 0.2
13,"Nc1cccnc1NC1CCCCC1 [compound 5, N^2-cyclohexylpyridine-2,3-diamine]",109 ± 0.8
14,"Cc1ccccc1Nc1ncccc1N [compound 6, N^2-o-tolylpyridine-2,3-diamine]",108 ± 0.2

# Same assay, conditions: read-out: IC50 Values MDA-MB-231; MTT, 48 h, ±SD
row,SMILES,IC50 [µM]
1,"N.N.[Cl][Pt][Cl] [Cisplatin, reference compound]",27 ± 0.8
